Experimental findings from ChEMBL document CHEMBL5625169, “Development of novel PEX5-PEX14 protein-protein interaction (PPI) inhibitors based on an oxopiperazine template” (Eur J Med Chem, 2023) are described below.

Structures are written as SMILES.

Chain of Tumour suppressor p53/oncoprotein Mdm2 (P04637 whole entry): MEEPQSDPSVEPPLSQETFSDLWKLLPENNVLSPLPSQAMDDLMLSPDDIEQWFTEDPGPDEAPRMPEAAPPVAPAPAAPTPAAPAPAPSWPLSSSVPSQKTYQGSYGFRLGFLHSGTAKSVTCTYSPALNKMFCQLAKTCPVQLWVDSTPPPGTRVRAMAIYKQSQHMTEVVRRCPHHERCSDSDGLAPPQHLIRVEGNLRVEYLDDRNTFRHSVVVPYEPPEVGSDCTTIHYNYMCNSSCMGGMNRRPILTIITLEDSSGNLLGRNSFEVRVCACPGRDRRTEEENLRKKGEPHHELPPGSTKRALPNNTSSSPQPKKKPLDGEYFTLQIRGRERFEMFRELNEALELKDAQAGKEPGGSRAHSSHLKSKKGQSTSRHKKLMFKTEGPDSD
Chain of Tumour suppressor p53/oncoprotein Mdm2 (Q00987 whole entry): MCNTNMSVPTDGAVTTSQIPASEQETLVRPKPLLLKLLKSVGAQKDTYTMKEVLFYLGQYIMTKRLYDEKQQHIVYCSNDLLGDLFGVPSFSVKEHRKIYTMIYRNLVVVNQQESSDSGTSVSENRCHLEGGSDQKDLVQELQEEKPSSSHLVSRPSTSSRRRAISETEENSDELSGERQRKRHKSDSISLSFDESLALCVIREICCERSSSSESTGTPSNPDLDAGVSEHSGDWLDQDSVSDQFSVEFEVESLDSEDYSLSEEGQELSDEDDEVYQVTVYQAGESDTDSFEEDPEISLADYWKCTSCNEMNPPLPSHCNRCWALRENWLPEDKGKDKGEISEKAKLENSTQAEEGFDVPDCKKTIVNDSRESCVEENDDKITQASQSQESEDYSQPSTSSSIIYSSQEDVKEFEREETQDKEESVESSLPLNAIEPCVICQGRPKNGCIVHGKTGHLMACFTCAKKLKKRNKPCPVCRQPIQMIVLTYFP

Test system in the first series: not listed separately
Nature of the series: Selectivity index, ratio of EC50 for cytotoxicity against human HepG2 cells assessed as reduction in cell viability to EC50 for antitrypanosomal activity against blood stream form of Trypanosoma brucei Lister 427 MITat 1.2 assessed as parasite growth inhibition. Type of series: toxicity, cell-based. To be noted: read-out: Ratio EC50. The method, boiled down:
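Ratio of HepG2 EC50 (µM) to T. b. brucei EC50. Parasites: bloodstream form, 2×10^3/mL, 66 h plus resazurin to 72 h, quadruplicate.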
As to `COC(=O)[C@H](Cc1c[nH]c2ccccc12)N1CC(=O)N[C@H](C(=O)NCc2cccc3ccccc23)C1`, the selectivity ratio was determined as 3.2.

As for `COC(=O)[C@H](Cc1ccccc1)N1CC(=O)N[C@@H](Cc2c[nH]c3ccccc23)C1=O`, the selectivity ratio was < 1.

Regarding `COC(=O)[C@H](Cc1ccccc1)N1CCN[C@@H](Cc2c[nH]c3ccccc23)C1=O`, the selectivity ratio was > 2.3.

As for `COC(=O)[C@H](Cc1c[nH]c2ccccc12)N1CC(=O)N[C@@H](Cc2c[nH]c3ccccc23)C1`, the selectivity ratio came out at 3.6.

With `COC(=O)[C@H](Cc1c[nH]c2ccccc12)N1CCN[C@@H](Cc2c[nH]c3ccccc23)C1=O`, the selectivity ratio is > 3.4.

As for `O=C1CN(CCc2c[nH]c3ccccc23)C[C@H](Cc2c[nH]c3ccccc23)N1`, the selectivity ratio came out at 1.7.

Turning to `COC(=O)[C@H](Cc1c[nH]c2ccccc12)N1C[C@H](Cc2c[nH]c3ccccc23)NC(=O)C1=O`, the selectivity ratio is > 3.4.

On to `COC(=O)[C@H](Cc1ccccc1)N1CC(=O)N[C@@H](Cc2c[nH]c3ccccc23)C1`, for which the selectivity ratio is 4.3.

With `O=C1CN([C@H](CO)Cc2c[nH]c3ccccc23)C[C@H](Cc2c[nH]c3ccccc23)N1`, the selectivity ratio amounted to 1.7.

As for `CC(=O)OC[C@H](Cc1c[nH]c2ccccc12)N1CC(=O)N[C@@H](Cc2c[nH]c3ccccc23)C1`, the selectivity ratio came out at 1.8.

Turning to `COC(=O)[C@H](Cc1c[nH]c2ccccc12)N1CCCN[C@@H](Cc2c[nH]c3ccccc23)C1=O`, the selectivity ratio amounted to 4.2.

The next series concerns the target CREB-binding protein/Histone acetyltransferase p300 (Homo sapiens, UniProt Q09472+Q92793). Briefly: Binding affinity to p300-CBP (unknown origin) protein protein interaction assessed as dissociation constant by tryptophan fluorescence assay.
Details: not given
Consider `CC(C)C[C@@H]1NCCN([C@@H](CC(C)C)C(=O)N2CCN([C@@H](CCC(N)=O)C(N)=O)C(=O)[C@@H]2C)C1=O`, for which the Kd (in general, the constant that tells how readily two partners part at equilibrium) was 0.53 µM.

The subject of another series is HepG2. Nature of the series: Cytotoxicity against human HepG2 cells assessed as reduction in cell viability incubated for 66 hrs by resazurin staining based analysis. Type of series: functional. The following applies: HepG2, 66 h. The method, boiled down: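 HepG2 cells seeded at 5000 per well and grown overnight at 37 °C, 5% CO2. Compounds tested in triplicate at 100 to 3.125 µM (twofold dilutions); hygromycin B as cytotoxic control. After 66 h, resazurin added and plates incubated a further 6 h. Fluorescence background-subtracted and normalised to untreated cells; EC50 from sigmoidal dose-response fit.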
For `COC(=O)[C@H](Cc1c[nH]c2ccccc12)N1CC(=O)N[C@H](C(=O)NCc2cccc3ccccc23)C1`, the EC50 (in general, the concentration that produces a half-maximal response) is 33 µM.

On to `COC(=O)[C@H](Cc1ccccc1)N1CC(=O)N[C@@H](Cc2c[nH]c3ccccc23)C1=O`, for which the EC50 was 24 µM.

For `COC(=O)[C@H](Cc1ccccc1)N1CCN[C@@H](Cc2c[nH]c3ccccc23)C1=O`, the EC50 is > 100 µM.

Turning to `COC(=O)[C@H](Cc1c[nH]c2ccccc12)N1CC(=O)N[C@@H](Cc2c[nH]c3ccccc23)C1`, the EC50 was found to be 17 µM.

Consider `COC(=O)[C@H](Cc1c[nH]c2ccccc12)N1CCN[C@@H](Cc2c[nH]c3ccccc23)C1=O`, for which the EC50 is > 100 µM.

As to `O=C1CN(CCc2c[nH]c3ccccc23)C[C@H](Cc2c[nH]c3ccccc23)N1`, the EC50 turned out to be 12 µM.

`COC(=O)[C@H](Cc1c[nH]c2ccccc12)N1CC(=O)N[C@H](C(=O)NCc2ccccc2)C1`: the concentration for a half-maximal effect (EC50) was > 100 µM.

With `COC(=O)[C@H](Cc1c[nH]c2ccccc12)N1C[C@H](Cc2c[nH]c3ccccc23)NC(=O)C1=O`, the EC50 is > 100 µM.

As for `NC(=O)[C@H](Cc1c[nH]c2ccccc12)N1CCN[C@@H](Cc2c[nH]c3ccccc23)C1=O`, the EC50 is > 100 µM.

`O=C1CN(C(=O)Cc2c[nH]c3ccccc23)C[C@H](Cc2c[nH]c3ccccc23)N1`: the EC50 is > 100 µM.

Regarding `COC(=O)[C@H](Cc1ccccc1)N1CC(=O)N[C@@H](Cc2c[nH]c3ccccc23)C1`, the EC50 amounted to 56 µM.

In the case of `O=C1CN([C@H](CO)Cc2c[nH]c3ccccc23)C[C@H](Cc2c[nH]c3ccccc23)N1`, the EC50 worked out at 24 µM.

Take `COC(=O)[C@H](Cc1c[nH]c2ccccc12)N1CCN(C(C)=O)[C@@H](Cc2c[nH]c3ccccc23)C1=O`: the EC50 was > 100 µM.

With `CC(=O)OC[C@H](Cc1c[nH]c2ccccc12)N1CC(=O)N[C@@H](Cc2c[nH]c3ccccc23)C1`, the EC50 came out at 29 µM.

Turning to `COC(=O)[C@H](Cc1c[nH]c2ccccc12)N1CCCN[C@@H](Cc2c[nH]c3ccccc23)C1=O`, the EC50 was determined as 21 µM.

On to `NC(=O)[C@H](Cc1ccccc1)N1CC(=O)N[C@@H](Cc2c[nH]c3ccccc23)C1=O`, for which the EC50 was > 100 µM.

Test system in a further series: not listed separately
Briefly: Inhibition of Trypanosoma brucei biotinylated PEX5 /N-terminal His-tagged PEX14 (19 to 84 residues) protein-protein interaction expressed in Escherichia coli BL21 assessed as inhibition constant by AlphaScreen assay.
Details: not given
The method, boiled down: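 TbPEX14 N-terminal domain (aa 19–84) expressed from pETM-11 in E. coli BL21, Ni-NTA then gel filtration in PBS. AlphaScreen competition with serial inhibitor dilution, other components held constant, quadruplicate. Ki = EC50/(1+[LT]/KdL*T), apparent Kd measured for each condition.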
On to `COC(=O)[C@H](Cc1c[nH]c2ccccc12)N1CC(=O)N[C@H](C(=O)NCc2cccc3ccccc23)C1`, for which the Ki (as a rule, the dissociation constant of the complex between target and ligand, obtained from inhibition or displacement) was determined as 77 µM.

Consider `COC(=O)[C@H](Cc1ccccc1)N1CC(=O)N[C@@H](Cc2c[nH]c3ccccc23)C1=O`, for which the inhibition constant Ki is > 1000 µM.

As to `COC(=O)[C@H](Cc1ccccc1)N1CCN[C@@H](Cc2c[nH]c3ccccc23)C1=O`, the Ki worked out at 265 µM.

Take `COC(=O)[C@H](Cc1c[nH]c2ccccc12)N1CC(=O)N[C@@H](Cc2c[nH]c3ccccc23)C1`: the Ki was found to be 27 µM.

For `COC(=O)[C@H](Cc1c[nH]c2ccccc12)N1CCN[C@@H](Cc2c[nH]c3ccccc23)C1=O`, the Ki is 133 µM.

As to `O=C1CN(CCc2c[nH]c3ccccc23)C[C@H](Cc2c[nH]c3ccccc23)N1`, the Ki was found to be 41 µM.

With `COC(=O)[C@H](Cc1c[nH]c2ccccc12)N1CC(=O)N[C@H](C(=O)NCc2ccccc2)C1`, the Ki is 494 µM.

With `COC(=O)[C@H](Cc1c[nH]c2ccccc12)N1C[C@H](Cc2c[nH]c3ccccc23)NC(=O)C1=O`, the Ki is 75 µM.

As for `NC(=O)[C@H](Cc1c[nH]c2ccccc12)N1CCN[C@@H](Cc2c[nH]c3ccccc23)C1=O`, the Ki was 288 µM.

For the compound `O=C1CN(C(=O)Cc2c[nH]c3ccccc23)C[C@H](Cc2c[nH]c3ccccc23)N1`, the Ki was 195 µM.

In the case of `COC(=O)[C@H](Cc1ccccc1)N1CC(=O)N[C@@H](Cc2c[nH]c3ccccc23)C1`, the Ki was determined as 73 µM.

`O=C1CN([C@H](CO)Cc2c[nH]c3ccccc23)C[C@H](Cc2c[nH]c3ccccc23)N1`: the Ki worked out at 48 µM.

In the case of `COC(=O)[C@H](Cc1c[nH]c2ccccc12)N1CCN(C(C)=O)[C@@H](Cc2c[nH]c3ccccc23)C1=O`, the Ki stood at 542 µM.

As for `CC(=O)OC[C@H](Cc1c[nH]c2ccccc12)N1CC(=O)N[C@@H](Cc2c[nH]c3ccccc23)C1`, the Ki amounted to 58 µM.

With `COC(=O)[C@H](Cc1c[nH]c2ccccc12)N1CCCN[C@@H](Cc2c[nH]c3ccccc23)C1=O`, the Ki was found to be 53 µM.

For the compound `NC(=O)[C@H](Cc1ccccc1)N1CC(=O)N[C@@H](Cc2c[nH]c3ccccc23)C1=O`, the Ki was > 1000 µM.

Another series concerns the target Tumour suppressor p53/oncoprotein Mdm2 (Homo sapiens, UniProt P04637+Q00987). Briefly: Binding affinity to MDM2-p53 (unknown origin) protein protein interaction assessed as dissociation constant by fluorescence polarization assay.
Details: not given
Take `CC(C)C[C@@H](C(N)=O)N1CCN(C(=O)[C@H](Cc2c[nH]c3ccccc23)N2CCN[C@@H](Cc3ccccc3)C2=O)[C@@H](Cc2ccccc2)C1=O`: the Kd stood at 2.9 µM.

A further series concerns Trypanosoma brucei. Briefly: Antitrypanosomal activity against blood stream form of Trypanosoma brucei Lister 427 MITat 1.2 assessed as parasite growth inhibition incubated for 66 hrs by resazurin dye based assay. Type of series: functional, organism-based. The following applies: Lister 427 MITat 1.2, 66 h. The method, boiled down:
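Bloodstream-form Lister 427 (MITat 1.2) parasites maintained in HMI-11 with 10% FBS at 37 °C, 5% CO2. Twofold serial dilutions, 10 per row, in quadruplicate. Final 2×10^3 parasites/mL, 66 h, then resazurin added and incubated to 72 h. Fluorescence read at ex 530/em 585 nm, background subtracted, untreated wells taken as 100% survival. EC50 from sigmoidal dose-response fit.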
In general terms: The colour change of resazurin is a common sign of viable cells or microbes.
On to `COC(=O)[C@H](Cc1c[nH]c2ccccc12)N1CC(=O)N[C@H](C(=O)NCc2cccc3ccccc23)C1`, for which the EC50 was 10 µM.

`COC(=O)[C@H](Cc1ccccc1)N1CC(=O)N[C@@H](Cc2c[nH]c3ccccc23)C1=O`: the EC50 worked out at 29 µM.

Take `COC(=O)[C@H](Cc1ccccc1)N1CCN[C@@H](Cc2c[nH]c3ccccc23)C1=O`: the EC50 is 43 µM.

As for `COC(=O)[C@H](Cc1c[nH]c2ccccc12)N1CC(=O)N[C@@H](Cc2c[nH]c3ccccc23)C1`, the EC50 worked out at 5 µM.

On to `COC(=O)[C@H](Cc1c[nH]c2ccccc12)N1CCN[C@@H](Cc2c[nH]c3ccccc23)C1=O`, for which the EC50 came to 30 µM.

Take `O=C1CN(CCc2c[nH]c3ccccc23)C[C@H](Cc2c[nH]c3ccccc23)N1`: the EC50 is 7 µM.

`COC(=O)[C@H](Cc1c[nH]c2ccccc12)N1CC(=O)N[C@H](C(=O)NCc2ccccc2)C1`: the EC50 is > 100 µM.

With `COC(=O)[C@H](Cc1c[nH]c2ccccc12)N1C[C@H](Cc2c[nH]c3ccccc23)NC(=O)C1=O`, the half-maximal effective concentration (EC50) came to 29 µM.

As to `NC(=O)[C@H](Cc1c[nH]c2ccccc12)N1CCN[C@@H](Cc2c[nH]c3ccccc23)C1=O`, the EC50 was > 100 µM.

Regarding `O=C1CN(C(=O)Cc2c[nH]c3ccccc23)C[C@H](Cc2c[nH]c3ccccc23)N1`, the EC50 is > 100 µM.

In the case of `COC(=O)[C@H](Cc1ccccc1)N1CC(=O)N[C@@H](Cc2c[nH]c3ccccc23)C1`, the EC50 came to 13 µM.

As for `O=C1CN([C@H](CO)Cc2c[nH]c3ccccc23)C[C@H](Cc2c[nH]c3ccccc23)N1`, the EC50 was 14 µM.

Turning to `COC(=O)[C@H](Cc1c[nH]c2ccccc12)N1CCN(C(C)=O)[C@@H](Cc2c[nH]c3ccccc23)C1=O`, the EC50 was > 100 µM.

Turning to `CC(=O)OC[C@H](Cc1c[nH]c2ccccc12)N1CC(=O)N[C@@H](Cc2c[nH]c3ccccc23)C1`, the EC50 was 13 µM.

Turning to `COC(=O)[C@H](Cc1c[nH]c2ccccc12)N1CCCN[C@@H](Cc2c[nH]c3ccccc23)C1=O`, the EC50 is 5 µM.

Consider `NC(=O)[C@H](Cc1ccccc1)N1CC(=O)N[C@@H](Cc2c[nH]c3ccccc23)C1=O`, for which the EC50 is > 100 µM.
